Test results from ChEMBL document CHEMBL1828517, “Synthesis, evaluation and application of polycyclic fluorescent analogues as N-methyl-D-aspartate receptor and voltage gated calcium channel ligands” (Eur J Med Chem, 2011).
The source made the active and inactive calls. The calls are words filed in the database; no cut-off is given here.

Key:
[1] = target: T1, Glutamate NMDA receptor (Rattus norvegicus) (UniProt P35439+Q00959+Q00960+Q00961+Q62645+Q8VHN2+Q9R1M7); assay: Antagonist activity at NMDA receptor in Sprague-Dawley rat striatal synaptoneurosomes assessed as inhibition of NMDA/glycine-induced calcium flux at 100 uM by spectrofluorimetric analysis relative to control; format: functional
How it was run: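 Male Sprague-Dawley rat brain synaptoneurosomes are loaded with Mag-Fura-2/Fura-2 AM (5 μM final) for 10 min at 37 °C and resuspended in Krebs-HEPES pH 7.4. Compounds at 100 μM (0.1% DMSO final) are preincubated 5 min at 37 °C. NMDA (100 μM) plus glycine (100 μM) is added at 10 s and ratiometric fluorescence is read. Results are % of the DMSO control, 3 preparations × 3 determinations.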

[2] = test system: Glutamate NMDA receptor (Rattus norvegicus); assay: Antagonist activity at NMDA receptor in Sprague-Dawley rat striatal synaptoneurosomes assessed as inhibition of NMDA/glycine-induced calcium flux at 100 uM by spectrofluorimetric analysis relative to control
[3] = Antagonist activity at voltage gated calcium channel in Sprague-Dawley rat striatal synaptoneurosomes assessed as inhibition of KCl-induced calcium flux at 100 uM by spectrofluorimetric analysis relative to control; format: functional
How it was run: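 Rat synaptoneurosomes loaded with Fura-2 AM (5 μM final, 10 min, 37 °C) in Krebs-HEPES pH 7.4. Compounds at 100 μM (0.1% DMSO) are preincubated 5 min at 37 °C. Depolarization is done at 10 s with KCl (140 mM) solution. Baseline is subtracted from peak fluorescence, the KCl-induced rise is taken as 100%, and inhibition is expressed relative to it.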

[4] = target: Glutamate NMDA receptor; assay: Antagonist activity at NMDA receptor in Sprague-Dawley rat striatal synaptoneurosomes assessed as inhibition of NMDA/glycine-induced calcium flux by spectrofluorimetric analysis; format: functional
How it was run: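 Fura-2 AM-loaded rat synaptoneurosomes in Krebs-HEPES pH 7.4 at 37 °C. Compound is preincubated 5 min at log-spaced concentrations. Calcium influx is triggered with NMDA (100 μM) plus glycine (100 μM) and measured by ratiometric spectrofluorimetry. The concentration-response is fitted to a four-parameter logistic equation; 3 preparations × 3 determinations.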

[5] = target: T1, Glutamate NMDA receptor (Rattus norvegicus); assay: Binding affinity to NMDA receptor in Sprague-Dawley rat striatal synaptoneurosomes at 100 uM after 30 mins by competition binding assay in presence of amantadine; format: protein-complex assay
How it was run: (§1)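 Unloaded rat synaptoneurosomes (0.6 mg/ml) are resuspended in Krebs-HEPES at 37 °C and given the fluorescent ligand (100 μM) alone or with a competitor at 100 μM (DMSO <0.1%). NMDA (100 μM) plus glycine (100 μM) is added, followed by 30 min at 37 °C. The pellet is washed and resuspended, and fluorescence is read at 324/455 nm. Results are % of ligand-alone intensity; n = 9.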

[6] = target: T1, Glutamate NMDA receptor (Rattus norvegicus); assay: Binding affinity to NMDA receptor in Sprague-Dawley rat striatal synaptoneurosomes at 100 uM after 30 mins by competition binding assay in presence of NGP1-01; format: protein-complex assay; how it was run: as §1
[7] = target: T1, Glutamate NMDA receptor (Rattus norvegicus); assay: Binding affinity to NMDA receptor in Sprague-Dawley rat striatal synaptoneurosomes at 100 uM after 30 mins by competition binding assay in presence of MK-801; format: protein-complex assay; how it was run: as §1

Compound | inhibition [1] | inhibition (INH) [2] | inhibition (INH) [3] | IC50 [4] | inhibition [5] | inhibition [6] | inhibition [7]
O=[N+]([O-])c1ccc(NC23CC4CC(CC(C4)C2)C3)c([N+](=O)[O-])c1 | 19.2% | – | – | – | – | – | –
CNc1ccccc1C(=O)OC12C3C4CC5C6C4C1C6C1(OCCCN12)C53 (configuration not stated) | 12% | 86.41% | 84.79% | – | – | – | –
O=[N+]([O-])c1ccc(NCCCNC23CC4CC(CC(C4)C2)C3)c([N+](=O)[O-])c1 | 23.4% | 76.59% | 88.5% | – | – | – | –
N#CCCNC12CC3CC(CC(C3)C1)C2 | 19.3% | – | – | – | – | – | –
O=C(NCCCNC12CC3CC(CC(C3)C1)C2)c1cc2ccccc2oc1=O | 13.2% | 86.77% | 67.99% | – | – | – | –
CNc1ccccc1C(=O)NC12CC3CC(CC(C3)C1)C2 | inactive | – | – | – | – | – | –
O=C(NCCCNC12CC3CC(CC(C3)C1)C2)c1n[nH]c2ccccc12 | inactive | 95.19% | 86.91% | – | – | – | –
NCCCNC12CC3CC(CC(C3)C1)C2 | 9.01% | 91% | 89.3% | – | – | – | –
O=C(NC12CC3CC(CC(C3)C1)C2)c1n[nH]c2ccccc12 | 16% | 83.7% | – | – | – | – | –
O=C(OC12C3C4CC5C6C4C1C6C1(OCCCN12)C53)c1n[nH]c2ccccc12 (configuration not stated) | 13.6% | 77.89% | 83.62% | – | – | – | –
O=C(NC12CC3CC(CC(C3)C1)C2)c1cc2ccccc2oc1=O | 20.3% | – | – | – | – | – | –
CN(C)c1cccc2c(S(=O)(=O)NC34CC5CC(CC(C5)C3)C4)cccc12 | 21.9% | – | – | – | – | – | –
N#Cc1c2ccccc2cn1CCCNC12CC3CC(CC(C3)C1)C2 | 13.6% | 86.41% | 45.92% | – | – | – | –
CN(C)c1cccc2c(S(=O)(=O)NCCCNC34CC5CC(CC(C5)C3)C4)cccc12 | 37% | 62.97% | 36.74% | 270 nM | inactive | inactive | inactive
N#Cc1c2ccccc2cn1C12CC3CC(CC(C3)C1)C2 | 16% | – | – | – | – | – | –
CNc1ccccc1C(=O)NCCCNC12CC3CC(CC(C3)C1)C2 | 12% | 88.02% | 87.91% | – | – | – | –
OC12C3C4CC5C6C4C1C6C1(OCCCN21)C53 (configuration not stated) | 22.7% | 77.29% | 87.24% | – | – | – | –
